Laboratory results taken from ChEMBL document CHEMBL1153941, “Synthesis, molecular modeling, and selective inhibitory activity against human monoamine oxidases of 3-carboxamido-7-substituted coumarins” (J Med Chem, 2009).

Legend:
[1] = target: T1, Amine oxidase [flavin-containing] A (Homo sapiens, UniProt P21397); test: Inhibition of human recombinant MAOA expressed in BTI-TN-5B1-4 cells assessed as effect on H2O2 production from para-tyramine at 100 uM by fluorimetric method; format: cell-based
T1 sequence (P21397 whole entry): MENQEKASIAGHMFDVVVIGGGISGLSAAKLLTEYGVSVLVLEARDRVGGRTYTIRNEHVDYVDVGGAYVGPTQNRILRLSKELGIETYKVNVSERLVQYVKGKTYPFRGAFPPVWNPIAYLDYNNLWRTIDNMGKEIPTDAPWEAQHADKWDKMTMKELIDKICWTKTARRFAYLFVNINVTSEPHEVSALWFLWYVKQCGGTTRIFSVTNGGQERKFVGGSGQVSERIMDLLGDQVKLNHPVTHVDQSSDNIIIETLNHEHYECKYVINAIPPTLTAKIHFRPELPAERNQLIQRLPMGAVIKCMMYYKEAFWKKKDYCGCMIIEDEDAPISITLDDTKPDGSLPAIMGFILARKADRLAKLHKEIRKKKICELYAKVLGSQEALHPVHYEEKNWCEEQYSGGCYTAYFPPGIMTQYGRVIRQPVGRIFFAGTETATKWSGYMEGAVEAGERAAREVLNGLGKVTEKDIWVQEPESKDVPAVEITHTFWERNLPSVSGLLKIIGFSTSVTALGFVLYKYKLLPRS
Procedure, shortened: (§1)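 Enzyme and test drug were preincubated 15 min at 37 °C in 0.05 M sodium phosphate, pH 7.4. Final 1 mM p-tyramine, 200 µM Amplex Red and 1 U/mL HRP were then added. Resorufin fluorescence (ex 545/em 590 nm) was read over 15 min, minus enzyme-free background. Top concentration tested was 100 µM.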

[2] = target: T2, Amine oxidase [flavin-containing] B (Homo sapiens, UniProt P27338); test: Inhibition of human recombinant MAOB expressed in BTI-TN-5B1-4 cells assessed as effect on H2O2 production from para-tyramine at 1 mM by fluorimetric method; format: cell-based
T2 sequence (P27338 whole entry): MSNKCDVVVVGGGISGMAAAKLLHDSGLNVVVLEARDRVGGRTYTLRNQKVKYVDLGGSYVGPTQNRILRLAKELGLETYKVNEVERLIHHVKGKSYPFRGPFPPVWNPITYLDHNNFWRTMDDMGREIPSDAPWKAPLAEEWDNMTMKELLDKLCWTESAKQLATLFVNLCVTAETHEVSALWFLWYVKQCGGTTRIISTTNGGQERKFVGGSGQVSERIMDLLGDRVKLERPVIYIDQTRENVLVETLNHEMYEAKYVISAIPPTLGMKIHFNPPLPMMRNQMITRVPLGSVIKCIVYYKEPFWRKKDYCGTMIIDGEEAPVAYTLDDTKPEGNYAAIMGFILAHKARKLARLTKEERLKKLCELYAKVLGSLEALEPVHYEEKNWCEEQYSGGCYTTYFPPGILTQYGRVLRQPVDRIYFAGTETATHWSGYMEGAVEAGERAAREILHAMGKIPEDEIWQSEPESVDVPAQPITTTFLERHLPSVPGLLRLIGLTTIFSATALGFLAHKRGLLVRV
Procedure, shortened: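 Drugs preincubated with enzyme 15 min, 37 °C, 0.05 M sodium phosphate pH 7.4. Amplex Red 200 µM, HRP 1 U/mL, p-tyramine 1 mM (final) added. Resorufin fluorescence (ex 545/em 590 nm) read over 15 min at 37 °C, enzyme-free background subtracted.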

[3] = target: T1, Amine oxidase [flavin-containing] A; test: Inhibition of human recombinant MAOA expressed in BTI-TN-5B1-4 cells assessed as effect on H2O2 production from para-tyramine by fluorimetric method; format: cell-based
[4] = target: T2, Amine oxidase [flavin-containing] B; test: Inhibition of human recombinant MAOB expressed in BTI-TN-5B1-4 cells assessed as effect on H2O2 production from para-tyramine at 100 uM by fluorimetric method; format: cell-based; procedure, shortened: as §1
Homo sapiens = species: Homo sapiens; test: Selectivity index, ratio of IC50 for human recombinant MAOA to IC50 for human recombinant MAOB

SMILES	IC50 [1]	IC50 [3] [µM]	other results
O=C(NCCN1CCOCC1)c1ccc(Cl)cc1 [MOCLOBEMIDE]			IC50 [2]: Not Active
N#Cc1c(F)c(F)c(NC(=O)c2cc3ccc(OCc4ccc(F)cc4)cc3oc2=O)c(F)c1F		58.5	
CN(C(=O)c1cc2ccccc2oc1=O)c1ccccc1	Not Active		
O=C(c1cc2ccccc2oc1=O)N(c1ccccc1)c1ccccc1	Not Active		IC50 [4]: Not Active
Cc1cc(C)cc(NC(=O)c2cc3ccccc3oc2=O)c1		17.6	
O=C(Nc1c(F)c(F)nc(F)c1F)c1cc2ccccc2oc1=O		11.4	
NCCNC(=O)c1cc2ccccc2oc1=O	Not Active		
Cc1ccc(NC(=O)c2cc3ccccc3oc2=O)c(C)c1		12.3	
CC(C)CNC(=O)c1cc2ccccc2oc1=O	Not Active		
CN(Cc1ccccc1)C(=O)c1cc2ccccc2oc1=O	Not Active		IC50 [4]: Not Active
Cc1ccc(C)c(NC(=O)c2cc3ccccc3oc2=O)c1		15.9	
Cc1cccc(C)c1NC(=O)c1cc2ccccc2oc1=O		9.79	
O=C(Nc1c(F)cccc1F)c1cc2ccccc2oc1=O		12.8	
O=C(NCc1ccccc1)c1cc2ccccc2oc1=O	Not Active		
O=C(NC1CCCCC1)c1cc2ccccc2oc1=O	Not Active		
O=C(Cl)c1ccc(NC(=O)c2cc3ccccc3oc2=O)cc1		9.67	IC50 [4]: Not Active; Ratio IC50 (Homo sapiens): < 0.1
O=C(NCCc1ccccc1)c1cc2ccccc2oc1=O	Not Active		IC50 [4]: Not Active
CC(C)NC(=O)c1cc2ccccc2oc1=O	Not Active		
N#Cc1c(F)c(F)c(NC(=O)c2cc3ccccc3oc2=O)c(F)c1F		16	
C#CCNC(=O)c1cc2ccccc2oc1=O	Not Active		IC50 [4]: Not Active
Cc1cccc(NC(=O)c2cc3ccccc3oc2=O)c1C		20.6	
Cc1cccc(Cl)c1NC(=O)c1cc2ccccc2oc1=O	Not Active		
O=C(Nc1c(F)c(F)c(F)c(F)c1F)c1cc2ccccc2oc1=O	Not Active		
O=C(Nc1cccc(C(F)(F)F)c1)c1cc2ccccc2oc1=O	Not Active		

Continued, in another order:

IC50 [1]	IC50 [3] [µM]	SMILES	other results
Not Active		O=C(NCc1ccccc1)c1cc2ccc(OCc3ccccc3)cc2oc1=O	
	59.6	Cc1cccc(Cl)c1NC(=O)c1cc2ccc(OCc3ccc(F)cc3)cc2oc1=O	
	9.97	O=C(O)c1ccc(NC(=O)c2cc3ccccc3oc2=O)cc1	
	52.6	COc1cc(NC(=O)c2cc3ccc(OCc4ccc(F)cc4)cc3oc2=O)cc(OC)c1	
	13.1	O=C(Nc1ccccc1)c1cc2ccccc2oc1=O	
	49.2	COc1ccc(NC(=O)c2cc3ccc(OCc4ccc(F)cc4)cc3oc2=O)cc1OC	
	63.5	CC(C)NC(=O)c1cc2ccc(OCc3ccccc3)cc2oc1=O	IC50 [4]: Not Active; Ratio IC50 (Homo sapiens): < 0.63
	13.1	O=C(Nc1ccc(F)cc1)c1cc2ccccc2oc1=O	
Not Active		CN(C(=O)c1cc2ccc(OCc3ccccc3)cc2oc1=O)c1ccccc1	
	58.6	CC(C)CNC(=O)c1cc2ccc(OCc3ccccc3)cc2oc1=O	
	48.9	COc1ccc(NC(=O)c2cc3ccc(OCc4ccccc4)c(C)c3oc2=O)cc1OC	
	19.5	Cc1ccc(NC(=O)c2cc3ccccc3oc2=O)cc1	
	41.4	O=C(NNc1ccccc1)c1cc2ccc(OCc3ccccc3)cc2oc1=O	
	18.8	Cc1ccc(NC(=O)c2cc3ccccc3oc2=O)cc1C	
Not Active		O=C(NC1CCCCC1)c1cc2ccc(OCc3ccccc3)cc2oc1=O	
	14.8	CSc1ccc(NC(=O)c2cc3ccccc3oc2=O)cc1	
	9.33	CS(=O)(=O)c1ccc(NC(=O)c2cc3ccccc3oc2=O)cc1	
	16	CCOC(=O)c1ccc(NC(=O)c2cc3ccccc3oc2=O)cc1	IC50 [4]: Not Active; Ratio IC50 (Homo sapiens): < 0.16

IC50 [1]	IC50 [3] [µM]	SMILES	other results
	55.8	O=C(Nc1ccccc1Cc1ccccc1)c1cc2ccc(OCc3ccc(F)cc3)cc2oc1=O	IC50 [4]: Not Active; Ratio IC50 (Homo sapiens): < 0.56
Not Active		COc1ccc(NC(=O)c2cc3ccccc3oc2=O)cc1	
	15.1	CC(C)c1ccc(NC(=O)c2cc3ccccc3oc2=O)cc1	
Not Active		COc1cccc(NC(=O)c2cc3ccccc3oc2=O)c1	
Not Active		O=C(Nc1ccccc1Cc1ccccc1)c1cc2ccccc2oc1=O	
Not Active		COc1ccc(NC(=O)c2cc3ccc(OCc4ccccc4)cc3oc2=O)cc1OC	
	60.9	CC(C)c1ccc(NC(=O)c2cc3ccc(OCc4ccccc4)cc3oc2=O)cc1	
	49.7	Cc1cccc(Cl)c1NC(=O)c1cc2ccc(OCc3ccccc3)cc2oc1=O	
	52.9	COc1cc(NC(=O)c2cc3ccc(OCc4ccccc4)cc3oc2=O)cc(OC)c1	
	9.45	COc1ccc(NC(=O)c2cc3ccccc3oc2=O)cc1OC	
Not Active		O=C(Nc1cccc(F)c1)c1cc2ccccc2oc1=O	
	15.7	CCc1ccc(NC(=O)c2cc3ccccc3oc2=O)cc1	
Not Active		CC(C)c1ccc(NC(=O)c2cc3ccc(OCc4ccc(F)cc4)cc3oc2=O)cc1	IC50 [4]: Not Active
	51.9	O=C(Nc1ccccc1Cc1ccccc1)c1cc2ccc(OCc3ccccc3)cc2oc1=O	
	61.4	N#Cc1c(F)c(F)c(NC(=O)c2cc3ccc(OCc4ccccc4)cc3oc2=O)c(F)c1F	
	14.5	Cc1cccc(NC(=O)c2cc3ccccc3oc2=O)c1	
Not Active		O=C(Nc1ccc(O)cc1)c1cc2ccccc2oc1=O	
	61.5	COc1cc(NC(=O)c2cc3ccccc3oc2=O)cc(OC)c1	
